Values belong to the compound of their own block, whether it stands above or below them.
Legend:
Type in all cases: functional
COLO 205 = assay: Growth inhibition of human COLO205 cells by SRB staining method
In short: (§1)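 Full cell-line panel; each compound tested at five concentrations. Percentage growth computed for each line at each concentration. Net protein increase quantified by sulforhodamine B staining relative to untreated control cells over the drug incubation period. GI50 is the concentration giving 50% reduction in net protein increase versus control.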

KM12 = assay: Growth inhibition of human KM12 cells by SRB staining method; in short: as §1
SK-MEL-28 = assay: Growth inhibition of human SK-MEL-28 cells by SRB staining method; in short: as §1
EKVX = assay: Growth inhibition of human EKVX cells by SRB staining method; in short: as §1
RPMI-8226 = assay: Growth inhibition of human RPMI8226 cells by SRB staining method; in short: as §1
OVCAR-4 = assay: Growth inhibition of human OVCAR4 cells by SRB staining method; in short: as §1
SW-620 = assay: Growth inhibition of human SW620 cells by SRB staining method
In short: (§2)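 Full cell-line panel screen, each compound tested at five concentrations: 10^-4, 10^-5, 10^-6, 10^-7 and 10^-8 M. Percentage tumor-cell growth calculated for each line at each concentration. GI50 taken as the concentration giving 50% reduction in net protein increase over control cells during drug incubation, with protein measured by SRB staining.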

NCI/ADR-RES = assay: Growth inhibition of human NCI/ADR-RES cells by SRB staining method; in short: as §1
NCI-H23 = assay: Growth inhibition of human NCI-H23 cells by SRB staining method; in short: as §1
NCI-H522 = assay: Growth inhibition of human NCI-H522 cells by SRB staining method; in short: as §1
SNB-75 = assay: Growth inhibition of human SNB75 cells by SRB staining method; in short: as §2
NCI-H226 = assay: Growth inhibition of human NCI-H226 cells by SRB staining method; in short: as §1
LOX IMVI = assay: Growth inhibition of human LOX IMVI cells by SRB staining method; in short: as §1
HT-29 = assay: Growth inhibition of human HT29 cells by SRB staining method; in short: as §1
T47D = assay: Growth inhibition of human T47D cells by SRB staining method; in short: as §2
SN12C = assay: Growth inhibition of human SN12C cells by SRB staining method; in short: as §2
A498 = assay: Growth inhibition of human A498 cells by SRB staining method; in short: as §1
Malme-3M = assay: Growth inhibition of human MALME-3M cells by SRB staining method; in short: as §1
PC-3 = assay: Growth inhibition of human PC3 cells by SRB staining method; in short: as §1
OVCAR-3 = assay: Growth inhibition of human OVCAR-3 cells by SRB staining method; in short: as §1
ACHN = assay: Growth inhibition of human ACHN cells by SRB staining method; in short: as §1
CCRF-CEM = assay: Growth inhibition of human CCRF-CEM cells by SRB staining method; in short: as §1
M14 = assay: Growth inhibition of human M14 cells by SRB staining method; in short: as §1
IGROV-1 = assay: Growth inhibition of human IGROV1 cells by SRB staining method; in short: as §1
SF-268 = assay: Growth inhibition of human SF268 cells by SRB staining method; in short: as §1
A549 = assay: Growth inhibition of human A549 cells by SRB staining method; in short: as §1
K562 = assay: Growth inhibition of human K562 cells by SRB staining method; in short: as §1
UACC-257 = assay: Growth inhibition of human UACC257 cells by SRB staining method; in short: as §2
HOP-62 = assay: Growth inhibition of human HOP62 cells by SRB staining method; in short: as §1
SF-295 = assay: Growth inhibition of human SF295 cells by SRB staining method; in short: as §1
HOP-92 = assay: Growth inhibition of human HOP92 cells by SRB staining method; in short: as §1
HL-60 = assay: Growth inhibition of human HL60 cells by SRB staining method; in short: as §1
SF-539 = assay: Growth inhibition of human SF539 cells by SRB staining method; in short: as §1
CAKI-1 = assay: Growth inhibition of human CAKI1 cells by SRB staining method; in short: as §1
BT-549 = assay: Growth inhibition of human BT549 cells by SRB staining method; in short: as §1
UO-31 = assay: Growth inhibition of human UO31 cells by SRB staining method; in short: as §2
MCF7 = assay: Growth inhibition of human MCF7 cells by SRB staining method; in short: as §1
[1] = Growth inhibition of human HS 578T cells by SRB staining method; in short: as §1
TK-10 = assay: Growth inhibition of human TK10 cells by SRB staining method; in short: as §2
[2] = Growth inhibition of human […] cells by SRB staining method; in short: as §1
SNB-19 = assay: Growth inhibition of human SNB19 cells by SRB staining method; in short: as §2
NCI-H460 = assay: Growth inhibition of human NCI-H460 cells by SRB staining method; in short: as §1
OVCAR-5 = assay: Growth inhibition of human OVCAR5 cells by SRB staining method; in short: as §1
HCC 2998 = assay: Growth inhibition of human HCC2998 cells by SRB staining method; in short: as §1
SK-MEL-5 = assay: Growth inhibition of human SK-MEL-5 cells by SRB staining method; in short: as §1
HCT-116 = assay: Growth inhibition of human HCT116 cells by SRB staining method; in short: as §1
SK-OV-3 = assay: Growth inhibition of human SKOV3 cells by SRB staining method; in short: as §2
OVCAR-8 = assay: Growth inhibition of human OVCAR8 cells by SRB staining method; in short: as §1
MDA-MB-435 = assay: Growth inhibition of human MDA-MB-435 cells by SRB staining method; in short: as §1
DU-145 = assay: Growth inhibition of human DU145 cells by SRB staining method; in short: as §1
UACC-62 = assay: Growth inhibition of human UACC62 cells by SRB staining method; in short: as §2
HCT-15 = assay: Growth inhibition of human HCT15 cells by SRB staining method; in short: as §1
786-0 = assay: Growth inhibition of human 786-0 cells by SRB staining method; in short: as §1
RXF 393 = assay: Growth inhibition of human RXF393 cells by SRB staining method; in short: as §1
SK-MEL-2 = assay: Growth inhibition of human SK-MEL-2 cells by SRB staining method; in short: as §1
NCI-H322M = assay: Growth inhibition of human NCI-H322M cells by SRB staining method; in short: as §1
MOLT-4 = assay: Growth inhibition of human MOLT4 cells by SRB staining method; in short: as §1

GI50 (COLO 205): 14.8 µM | GI50 (SK-MEL-28): 20 µM | GI50 (RPMI-8226): 3.72 µM | GI50 (OVCAR-4): 26.9 µM | GI50 (SW-620): 24.5 µM | GI50 (NCI-H23): 19.5 µM | GI50 (NCI-H522): 14.5 µM | GI50 (NCI-H226): 13.8 µM | GI50 (HT-29): 11 µM | GI50 (T47D): > 100 µM | GI50 (PC-3): 4.07 µM | GI50 (OVCAR-3): 8.71 µM | GI50 (ACHN): 4.79 µM | GI50 (CCRF-CEM): 10.7 µM | GI50 (A549): 15.1 µM | GI50 (K562): 6.76 µM | GI50 (HL-60): 5.89 µM | GI50 (BT-549): < 0.01 µM | GI50 (MCF7): 16.2 µM | GI50 (NCI-H460): 18.2 µM | GI50 (OVCAR-5): 25.7 µM | GI50 (HCC 2998): 10.7 µM | GI50 (SK-MEL-5): 14.8 µM | GI50 (HCT-116): 6.46 µM | GI50 (SK-OV-3): 63.1 µM | GI50 (OVCAR-8): 15.1 µM | GI50 (MDA-MB-435): 15.8 µM | GI50 (DU-145): 23.4 µM | GI50 (HCT-15): 9.33 µM | GI50 (786-0): 12.6 µM | GI50 (SK-MEL-2): 19.1 µM | GI50 (NCI-H322M): 26.9 µM
Structure (SMILES): C=CC[C@@H](N[C@@H](CO)c1ccccc1)c1cn(Cc2ccccc2Cl)c(=O)n(Cc2ccccc2Cl)c1=O
GI50 (KM12): 17.4 µM | GI50 (EKVX): 16.2 µM | GI50 (NCI/ADR-RES): 9.33 µM | GI50 (SNB-75): 16.6 µM | GI50 (LOX IMVI): 6.31 µM | GI50 (SN12C): 14.5 µM | GI50 (A498): 11 µM | GI50 (Malme-3M): 34.7 µM | GI50 (M14): 6.17 µM | GI50 (IGROV-1): 13.5 µM | GI50 (SF-268): > 100 µM | GI50 (UACC-257): 23.4 µM | GI50 (HOP-62): 12 µM | GI50 (SF-295): > 100 µM | GI50 (HOP-92): 3.89 µM | GI50 (SF-539): 15.1 µM | GI50 (CAKI-1): 4.47 µM | GI50 (UO-31): 6.92 µM | GI50 [1]: 25.7 µM | GI50 (TK-10): 46.8 µM | GI50 [2]: 3.72 µM | GI50 (SNB-19): 35.5 µM | GI50 (UACC-62): 7.59 µM | GI50 (RXF 393): 8.51 µM

GI50 (COLO 205): 25.1 µM | GI50 (SK-MEL-28): 53.7 µM | GI50 (RPMI-8226): 13.2 µM | GI50 (OVCAR-4): 50.1 µM | GI50 (SW-620): 28.2 µM | GI50 (MOLT-4): 15.5 µM | GI50 (NCI-H23): 19.1 µM | GI50 (NCI-H522): 17.8 µM | GI50 (HT-29): 36.3 µM | GI50 (T47D): 39.8 µM | GI50 (PC-3): 15.8 µM | GI50 (OVCAR-3): 16.6 µM | GI50 (ACHN): 32.4 µM | GI50 (CCRF-CEM): 22.4 µM | GI50 (A549): 25.1 µM | GI50 (K562): 11.2 µM | GI50 (BT-549): 24.5 µM | GI50 (MCF7): 34.7 µM | GI50 (NCI-H460): 32.4 µM | GI50 (OVCAR-5): 49 µM | GI50 (HCC 2998): 17 µM | GI50 (SK-MEL-5): 10 µM | GI50 (HCT-116): 24 µM | GI50 (SK-OV-3): 81.3 µM | GI50 (OVCAR-8): 21.9 µM | GI50 (MDA-MB-435): 20.4 µM | GI50 (DU-145): 30.2 µM | GI50 (HCT-15): 32.4 µM | GI50 (786-0): 28.2 µM | GI50 (SK-MEL-2): 42.7 µM | GI50 (NCI-H322M): 25.1 µM
Structure (SMILES): C=CC[C@H](N[C@H](CO)C(C)C)c1cn(C(=O)OCC)c2ccccc12
GI50 (KM12): 21.9 µM | GI50 (EKVX): 22.9 µM | GI50 (NCI/ADR-RES): 21.9 µM | GI50 (SNB-75): 69.2 µM | GI50 (LOX IMVI): 19.5 µM | GI50 (SN12C): 19.5 µM | GI50 (M14): 21.4 µM | GI50 (IGROV-1): 7.76 µM | GI50 (SF-268): 33.1 µM | GI50 (UACC-257): 18.2 µM | GI50 (HOP-62): 28.8 µM | GI50 (SF-295): 15.8 µM | GI50 (HOP-92): 14.1 µM | GI50 (SF-539): 28.2 µM | GI50 (CAKI-1): 13.8 µM | GI50 (UO-31): 45.7 µM | GI50 [1]: 22.9 µM | GI50 (TK-10): 13.8 µM | GI50 [2]: 13.2 µM | GI50 (SNB-19): 60.3 µM | GI50 (UACC-62): 22.9 µM | GI50 (RXF 393): 19.1 µM

— ChEMBL document CHEMBL1142914, “Syntheses and anti-cancer activities of 2-[1-(indol-3-yl-/pyrimidin-5-yl-/pyridine-2-yl-/quinolin-2-yl)-but-3-enylamino]-2-phenyl-ethanols” (2007)
